Measurements: ChEMBL document CHEMBL1828568, “Novel imaging agents for β-amyloid plaque based on the N-benzoylindole core” (Bioorg Med Chem Lett, 2011)

How the values were obtained:
Stomach [1] = assay: Biodistribution in Kunming mouse stomach assessed per organ at 1 uCi, iv after 240 mins by gamma counting; format: ADME, organism-based; conditions: in vivo, 4 h
How it was run: (§1)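 Radioiodinated tracers given intravenously to normal mice; organs taken at 2, 15, 30, 60, 120 and 240 min after injection. Uptake expressed as % ID/g, mean ± SD of 5 mice; stomach values carry a table footnote.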

Lung [2] = assay: Biodistribution in Kunming mouse lung at 1 uCi, iv after 120 mins by gamma counting; format: ADME, organism-based; conditions: in vivo, 2 h
How it was run: (§2)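 125I-labeled tracer given intravenously to normal mice. Organs and blood were sampled at 2, 15, 30, 60, 120 and 240 min after injection. Uptake is expressed as % ID/g, averaged over 5 mice ± SD.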

Kidney [3] = assay: Biodistribution in Kunming mouse kidney at 1 uCi, iv after 15 mins by gamma counting; format: ADME, organism-based; conditions: in vivo, 0.25 h; how it was run: as §2
Liver [4] = assay: Biodistribution in Kunming mouse liver at 1 uCi, iv after 60 mins by gamma counting; format: ADME, organism-based; conditions: in vivo, 1 h; how it was run: as §2
Spleen [5] = assay: Biodistribution in Kunming mouse spleen at 1 uCi, iv after 240 mins by gamma counting; format: ADME, organism-based; conditions: in vivo, 4 h; how it was run: as §2
Stomach [6] = assay: Biodistribution in Kunming mouse stomach assessed per organ at 1 uCi, iv after 30 mins by gamma counting; format: ADME, organism-based; conditions: in vivo, 0.5 h; how it was run: as §1
Heart [7] = assay: Biodistribution in Kunming mouse heart at 1 uCi, iv after 30 mins by gamma counting; format: ADME, organism-based; conditions: in vivo, 0.5 h; how it was run: as §2
Brain [8] = assay: Biodistribution in Kunming mouse brain at 1 uCi, iv after 60 mins by gamma counting; format: ADME, organism-based; conditions: in vivo, 1 h; how it was run: as §2
Heart [9] = assay: Biodistribution in Kunming mouse heart at 1 uCi, iv after 120 mins by gamma counting; format: ADME, organism-based; conditions: in vivo, 2 h; how it was run: as §2
Muscle tissue [10] = assay: Biodistribution in Kunming mouse muscle at 1 uCi, iv after 15 mins by gamma counting; format: ADME, organism-based; conditions: in vivo, 0.25 h; how it was run: as §2
Lung [11] = assay: Biodistribution in Kunming mouse lung at 1 uCi, iv after 60 mins by gamma counting; format: ADME, organism-based; conditions: in vivo, 1 h; how it was run: as §2
Muscle tissue [12] = assay: Biodistribution in Kunming mouse muscle at 1 uCi, iv after 240 mins by gamma counting; format: ADME, organism-based; conditions: in vivo, 4 h; how it was run: as §2
Liver [13] = assay: Biodistribution in Kunming mouse liver at 1 uCi, iv after 2 mins by gamma counting; format: ADME, organism-based; conditions: in vivo; how it was run: as §2
Spleen [14] = assay: Biodistribution in Kunming mouse spleen at 1 uCi, iv after 15 mins by gamma counting; format: ADME, organism-based; conditions: in vivo, 0.25 h; how it was run: as §2
[15] = Octanol-phosphate buffer partition coefficient, log D of the compound at pH 7.4; format: physicochemical
How it was run: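 Radioiodinated tracer partitioned between n-octanol and PBS at pH 7.4; log D reported as mean ± SD.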

Lung [16] = assay: Biodistribution in Kunming mouse lung at 1 uCi, iv after 15 mins by gamma counting; format: ADME, organism-based; conditions: in vivo, 0.25 h; how it was run: as §2
Brain [17] = assay: Biodistribution in Kunming mouse brain at 1 uCi, iv after 240 mins by gamma counting; format: ADME, organism-based; conditions: in vivo, 4 h; how it was run: as §2
Liver [18] = assay: Biodistribution in Kunming mouse liver at 1 uCi, iv after 30 mins by gamma counting; format: ADME, organism-based; conditions: in vivo, 0.5 h; how it was run: as §2
Liver [19] = assay: Biodistribution in Kunming mouse liver at 1 uCi, iv after 15 mins by gamma counting; format: ADME, organism-based; conditions: in vivo, 0.25 h; how it was run: as §2
Kidney [20] = assay: Biodistribution in Kunming mouse kidney at 1 uCi, iv after 30 mins by gamma counting; format: ADME, organism-based; conditions: in vivo, 0.5 h; how it was run: as §2
Liver [21] = assay: Biodistribution in Kunming mouse liver at 1 uCi, iv after 240 mins by gamma counting; format: ADME, organism-based; conditions: in vivo, 4 h; how it was run: as §2
Brain [22] = assay: Biodistribution in Kunming mouse brain at 1 uCi, iv after 15 mins by gamma counting; format: ADME, organism-based; conditions: in vivo, 0.25 h; how it was run: as §2
Spleen [23] = assay: Biodistribution in Kunming mouse spleen at 1 uCi, iv after 120 mins by gamma counting; format: ADME, organism-based; conditions: in vivo, 2 h; how it was run: as §2
Blood [24] = assay: Biodistribution in Kunming mouse blood at 1 uCi, iv after 15 mins by gamma counting; format: ADME, organism-based; conditions: in vivo, 0.25 h; how it was run: as §2
Blood [25] = assay: Biodistribution in Kunming mouse blood at 1 uCi, iv after 120 mins by gamma counting; format: ADME, organism-based; conditions: in vivo, 2 h; how it was run: as §2
Blood [26] = assay: Biodistribution in Kunming mouse blood at 1 uCi, iv after 240 mins by gamma counting; format: ADME, organism-based; conditions: in vivo, 4 h; how it was run: as §2
Stomach [27] = assay: Biodistribution in Kunming mouse stomach assessed per organ at 1 uCi, iv after 60 mins by gamma counting; format: ADME, organism-based; conditions: in vivo, 1 h; how it was run: as §1

COc1ccc(/C=C/C(=O)n2ccc3cc([125I])ccc32)cc1
Drug uptake (Stomach [1]): 4.14 %ID
Drug uptake (Lung [2]): 4.31 % ID/g
Drug uptake (Kidney [3]): 9.31 % ID/g
Drug uptake (Liver [4]): 12.3 % ID/g
Drug uptake (Spleen [5]): 4.45 % ID/g
Drug uptake (Stomach [6]): 4.92 %ID
Drug uptake (Heart [7]): 2.45 % ID/g
Drug uptake (Brain [8]): 1.04 % ID/g
Drug uptake (Heart [9]): 1.21 % ID/g
Drug uptake (Muscle tissue [10]): 2.62 % ID/g
Drug uptake (Lung [11]): 6.39 % ID/g
Drug uptake (Muscle tissue [12]): 0.92 % ID/g
Drug uptake (Liver [13]): 24.76 % ID/g
Drug uptake (Spleen [14]): 8.04 % ID/g
logD [15]: 2.32
Drug uptake (Lung [16]): 11.13 % ID/g
Drug uptake (Brain [17]): 0.21 % ID/g
Drug uptake (Liver [18]): 14.05 % ID/g
Drug uptake (Liver [19]): 18.05 % ID/g
Drug uptake (Kidney [20]): 8.21 % ID/g
Drug uptake (Liver [21]): 7.65 % ID/g
Drug uptake (Brain [22]): 2.29 % ID/g
Drug uptake (Spleen [23]): 6.18 % ID/g
Drug uptake (Blood [24]): 5.82 % ID/g
Drug uptake (Blood [25]): 3.12 % ID/g
Drug uptake (Blood [26]): 2.78 % ID/g
Drug uptake (Stomach [27]): 5 %ID
